Measurements as given in ChEMBL document CHEMBL5120742, “Multi-target weapons: diaryl-pyrazoline thiazolidinediones simultaneously targeting VEGFR-2 and HDAC cancer hallmarks” (RSC Med Chem, 2021).

Key:
[1] = Cytotoxicity against HUVEC cells assessed as reduction in cell viability after 96 hrs by MTT assay; settings: human
Histone deacetylase 4 [2] = target: T1, Histone deacetylase 4 (Homo sapiens, UniProt P56524); assay: Inhibition of recombinant human N-terminal His6-SUMO-tagged C-terminal SII-tagged HDAC4 expressed in Escherichia coli (BL21) DE3 pLysS cells assessed as residual activity at 50 uM using BocLys(trifluoroacetyl)-AMC as substrate incubated for 30 mins by fluorescence assay relative to control
Method in brief: (§1)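 Catalytic-domain HDAC4 (His6-SUMO/SII-tagged) and full-length codon-optimized human HDAC8 were expressed in E. coli BL21 DE3 pLysS from pET14b. Both were assayed in a two-step fluorogenic format with Boc-Lys(trifluoroacetyl)-AMC, followed by trypsin development. Compounds were screened first at 50 µM for residual activity.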

Histone deacetylase 7 = target: T2, Histone deacetylase 7 (Homo sapiens, UniProt Q8WUI4); assay: Inhibition of recombinant human N-terminal GST-tagged HDAC7 (518 to end residues) expressed in baculovirus infected sf9 insect cells using BocLys(trifluoroacetyl)-AMC as substrate incubated for 30 mins by fluorescence assay
T2 sequence (Q8WUI4 whole entry): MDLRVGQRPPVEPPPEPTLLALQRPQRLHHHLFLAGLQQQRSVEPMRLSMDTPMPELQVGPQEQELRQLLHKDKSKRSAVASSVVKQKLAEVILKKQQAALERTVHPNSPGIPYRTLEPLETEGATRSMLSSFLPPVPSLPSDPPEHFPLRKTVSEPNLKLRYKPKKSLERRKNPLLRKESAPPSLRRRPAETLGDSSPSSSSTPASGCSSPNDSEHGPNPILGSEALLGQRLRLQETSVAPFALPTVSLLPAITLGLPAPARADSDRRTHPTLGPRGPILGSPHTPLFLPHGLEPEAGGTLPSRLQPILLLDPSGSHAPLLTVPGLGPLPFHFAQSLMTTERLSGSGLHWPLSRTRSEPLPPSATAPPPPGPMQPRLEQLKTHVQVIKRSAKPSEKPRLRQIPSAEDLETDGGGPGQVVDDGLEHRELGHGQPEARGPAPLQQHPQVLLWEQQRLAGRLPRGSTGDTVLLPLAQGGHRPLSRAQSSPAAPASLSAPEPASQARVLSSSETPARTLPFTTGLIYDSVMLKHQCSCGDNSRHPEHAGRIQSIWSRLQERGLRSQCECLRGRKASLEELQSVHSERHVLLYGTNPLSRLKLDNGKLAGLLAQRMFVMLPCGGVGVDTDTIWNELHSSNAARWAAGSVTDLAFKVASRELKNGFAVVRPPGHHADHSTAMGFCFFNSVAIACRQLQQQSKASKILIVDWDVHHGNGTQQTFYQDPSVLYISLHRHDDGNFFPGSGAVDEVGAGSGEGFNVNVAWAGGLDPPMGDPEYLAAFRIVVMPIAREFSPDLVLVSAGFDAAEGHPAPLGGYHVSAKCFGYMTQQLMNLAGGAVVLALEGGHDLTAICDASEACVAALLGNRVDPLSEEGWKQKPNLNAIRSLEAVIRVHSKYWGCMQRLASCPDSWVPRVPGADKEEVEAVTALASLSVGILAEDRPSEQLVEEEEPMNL
Method in brief: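 Recombinant HDAC7 was tested in a two-step fluorogenic assay. Boc-Lys(trifluoroacetyl)-AMC serves as substrate, then trypsin releases the fluorophore.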

Histone deacetylase 1 = Histone deacetylase 1 (Homo sapiens, UniProt Q13547); assay: Inhibition of recombinant human C-terminal His6-FLAG-tagged HDAC1 (1 to end residues) expressed in sf9 insect cells using Boc-Lys(acetyl)-AMC as substrate incubated for 30 mins by fluorescence assay
Method in brief: (§2)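 Two-step fluorogenic assay with recombinant HDAC1, 2, 3 or 6. Deacetylation of Boc-Lys(acetyl)-AMC is followed by trypsin conversion of the deacetylated product to a fluorescent signal.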

Histone deacetylase 2 = Histone deacetylase 2 (Homo sapiens, UniProt Q92769); assay: Inhibition of recombinant human HDAC2 Boc-Lys(acetyl)-AMC as substrate incubated for 30 mins by fluorescence assay; method in brief: as §2
Histone deacetylase 4 [3] = target: T1, Histone deacetylase 4; assay: Inhibition of recombinant human N-terminal His6-SUMO-tagged C-terminal SII-tagged HDAC4 expressed in Escherichia coli (BL21) DE3 pLysS cells using BocLys(trifluoroacetyl)-AMC as substrate incubated for 30 mins by fluorescence assay; method in brief: as §1
[4] = target: T3, Protein deacetylase HDAC6 (Homo sapiens, UniProt Q9UBN7); assay: Inhibition of recombinant human HDAC6 using Boc-Lys(acetyl)-AMC as substrate incubated for 30 mins by fluorescence assay; method in brief: as §2
T3 sequence (Q9UBN7 whole entry): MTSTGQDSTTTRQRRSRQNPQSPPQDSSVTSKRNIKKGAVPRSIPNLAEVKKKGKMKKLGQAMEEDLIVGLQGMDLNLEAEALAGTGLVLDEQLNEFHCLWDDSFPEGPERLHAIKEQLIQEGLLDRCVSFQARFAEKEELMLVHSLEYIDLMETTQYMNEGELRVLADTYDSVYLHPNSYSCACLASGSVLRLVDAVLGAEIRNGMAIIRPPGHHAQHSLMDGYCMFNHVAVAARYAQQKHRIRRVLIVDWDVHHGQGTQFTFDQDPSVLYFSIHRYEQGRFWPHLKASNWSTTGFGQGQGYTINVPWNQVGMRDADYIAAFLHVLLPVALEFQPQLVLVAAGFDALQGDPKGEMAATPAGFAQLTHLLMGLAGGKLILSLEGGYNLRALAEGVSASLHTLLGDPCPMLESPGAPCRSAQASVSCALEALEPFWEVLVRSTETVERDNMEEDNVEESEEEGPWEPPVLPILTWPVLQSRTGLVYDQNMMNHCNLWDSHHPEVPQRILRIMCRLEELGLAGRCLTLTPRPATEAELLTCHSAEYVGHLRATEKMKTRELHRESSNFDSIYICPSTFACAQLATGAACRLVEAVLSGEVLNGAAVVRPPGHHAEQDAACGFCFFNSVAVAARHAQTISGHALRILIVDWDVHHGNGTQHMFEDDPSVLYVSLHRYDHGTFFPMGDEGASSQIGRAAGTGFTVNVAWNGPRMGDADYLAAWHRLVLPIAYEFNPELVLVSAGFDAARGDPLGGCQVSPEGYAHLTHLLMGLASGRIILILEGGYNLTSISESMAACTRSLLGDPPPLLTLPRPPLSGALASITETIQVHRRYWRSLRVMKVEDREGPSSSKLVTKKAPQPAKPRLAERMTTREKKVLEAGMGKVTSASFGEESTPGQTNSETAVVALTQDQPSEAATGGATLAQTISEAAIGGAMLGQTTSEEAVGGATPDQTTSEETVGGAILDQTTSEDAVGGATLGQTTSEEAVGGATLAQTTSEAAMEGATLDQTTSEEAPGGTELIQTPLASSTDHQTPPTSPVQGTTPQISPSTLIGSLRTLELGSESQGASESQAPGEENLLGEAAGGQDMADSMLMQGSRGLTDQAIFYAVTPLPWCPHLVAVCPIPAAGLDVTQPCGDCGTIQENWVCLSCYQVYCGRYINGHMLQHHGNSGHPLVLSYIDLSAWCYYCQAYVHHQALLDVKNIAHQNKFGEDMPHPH

Sequence of Histone deacetylase 2 (Q92769 whole entry): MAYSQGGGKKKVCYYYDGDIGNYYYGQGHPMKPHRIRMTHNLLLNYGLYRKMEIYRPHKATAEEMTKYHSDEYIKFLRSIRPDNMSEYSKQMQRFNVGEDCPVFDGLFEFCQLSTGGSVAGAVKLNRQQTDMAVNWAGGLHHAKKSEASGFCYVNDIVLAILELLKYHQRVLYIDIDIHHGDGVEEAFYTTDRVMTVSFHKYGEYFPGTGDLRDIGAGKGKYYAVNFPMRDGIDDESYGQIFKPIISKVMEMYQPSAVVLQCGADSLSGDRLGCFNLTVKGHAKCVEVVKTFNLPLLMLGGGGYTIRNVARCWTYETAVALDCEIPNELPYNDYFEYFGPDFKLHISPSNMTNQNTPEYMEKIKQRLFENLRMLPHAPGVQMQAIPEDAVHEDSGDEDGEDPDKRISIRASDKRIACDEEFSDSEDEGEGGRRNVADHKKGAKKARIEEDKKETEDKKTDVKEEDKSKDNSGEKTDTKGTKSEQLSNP
Sequence of Histone deacetylase 1 (Q13547 whole entry): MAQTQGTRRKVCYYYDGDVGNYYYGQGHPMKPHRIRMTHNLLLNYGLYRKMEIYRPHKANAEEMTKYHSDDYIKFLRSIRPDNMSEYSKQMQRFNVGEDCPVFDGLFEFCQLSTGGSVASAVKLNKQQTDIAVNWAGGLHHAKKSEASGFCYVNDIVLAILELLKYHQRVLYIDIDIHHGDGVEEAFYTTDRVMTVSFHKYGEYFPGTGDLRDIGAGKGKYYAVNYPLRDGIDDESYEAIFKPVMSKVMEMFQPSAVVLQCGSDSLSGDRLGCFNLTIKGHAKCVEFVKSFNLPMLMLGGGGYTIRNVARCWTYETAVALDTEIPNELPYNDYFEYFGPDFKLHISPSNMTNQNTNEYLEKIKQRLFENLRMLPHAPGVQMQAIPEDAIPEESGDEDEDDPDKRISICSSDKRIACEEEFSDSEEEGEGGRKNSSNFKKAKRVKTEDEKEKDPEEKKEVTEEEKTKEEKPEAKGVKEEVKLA
T1 sequence (P56524 whole entry): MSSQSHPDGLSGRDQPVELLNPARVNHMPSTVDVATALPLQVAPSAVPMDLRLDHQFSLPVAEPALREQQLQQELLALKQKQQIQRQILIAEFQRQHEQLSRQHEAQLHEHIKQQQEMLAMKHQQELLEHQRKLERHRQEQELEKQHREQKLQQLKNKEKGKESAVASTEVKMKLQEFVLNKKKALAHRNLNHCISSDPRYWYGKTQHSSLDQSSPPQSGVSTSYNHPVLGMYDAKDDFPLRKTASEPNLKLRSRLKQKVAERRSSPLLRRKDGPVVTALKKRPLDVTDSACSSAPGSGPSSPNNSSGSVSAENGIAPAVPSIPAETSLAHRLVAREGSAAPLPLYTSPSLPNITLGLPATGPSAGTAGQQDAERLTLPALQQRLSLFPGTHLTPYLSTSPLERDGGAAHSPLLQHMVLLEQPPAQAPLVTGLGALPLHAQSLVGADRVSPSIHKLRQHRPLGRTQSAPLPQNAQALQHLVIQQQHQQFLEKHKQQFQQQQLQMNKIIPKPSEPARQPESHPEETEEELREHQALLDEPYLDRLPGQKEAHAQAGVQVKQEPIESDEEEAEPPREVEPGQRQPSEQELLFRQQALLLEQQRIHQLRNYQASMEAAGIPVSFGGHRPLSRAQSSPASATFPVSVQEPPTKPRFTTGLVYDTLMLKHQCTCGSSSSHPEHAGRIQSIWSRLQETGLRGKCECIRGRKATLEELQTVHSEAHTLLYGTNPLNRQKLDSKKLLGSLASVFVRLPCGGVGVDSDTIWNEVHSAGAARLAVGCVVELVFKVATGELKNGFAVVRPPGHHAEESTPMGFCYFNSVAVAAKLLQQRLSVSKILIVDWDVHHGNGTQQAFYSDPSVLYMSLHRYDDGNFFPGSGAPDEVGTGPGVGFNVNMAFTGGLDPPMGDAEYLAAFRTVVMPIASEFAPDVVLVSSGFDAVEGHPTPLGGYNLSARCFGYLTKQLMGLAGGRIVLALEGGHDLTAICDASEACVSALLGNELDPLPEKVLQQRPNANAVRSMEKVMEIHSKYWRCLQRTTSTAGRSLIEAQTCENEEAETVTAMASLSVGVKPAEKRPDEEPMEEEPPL

Activity (Histone deacetylase 4 [2])	IC50 (Histone deacetylase 7)	IC50 (Histone deacetylase 1)	IC50 (Histone deacetylase 2)	IC50 (Histone deacetylase 4 [3])	IC50 [4]	Compound	IC50 at 96 h [1]
36%	> 50 µM	> 50 µM	> 50 µM	0.88 µM	7.6 µM	O=C1NC(=O)/C(=C\c2ccc(OCC(=O)N3N=C(c4ccc(F)cc4)CC3c3ccco3)cc2)S1 (stereo unspecified)	0.7 µM
13%	6.7 µM	11 µM	21 µM	0.8 µM	13 µM	O=C1NC(=O)/C(=C\c2ccc(OCC(=O)N3N=C(c4ccc(F)cc4)CC3c3ccc(Cl)c(Cl)c3)cc2)S1 (stereo unspecified)	2 µM
5.9%	> 50 µM	4.9 µM	13 µM	0.7 µM	39 µM	O=C1NC(=O)/C(=C\c2ccc(OCC(=O)N3N=C(c4ccccc4)CC3c3ccc(Cl)c(Cl)c3)cc2)S1 (stereo unspecified)	> 10 µM
